This passage reports Activity and EC50 results from ChEMBL document CHEMBL3421535, “Antioxidative compounds from Garcinia buchananii stem bark” (J Nat Prod, 2015).

pEC50: −log10 of the molar value. “And” between values parts separate entries of the source, which are not always exact repeats. Equal values may be shown once.

Common to all, as to assay type: physicochemical
The nature of data set [1]: Antioxidant activity assessed as trolox equivalent of […] radical scavenging activity preincubated for 30 mins followed by […] addition measured after 90 mins by lipophilic-ORAC fluorescence assay. The note with it: 1.5 h. The essentials:
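Lipophilic ORAC adapted from the Madrona procedure. Trolox standards (200, 100, 50, 25, 12.5 μM) and sample dilutions were made in 7% (w/v) randomly methylated β-cyclodextrin in acetone/H2O (1:1), which also served as blank. Fluorescein and AAPH were prepared in 10 mM phosphate buffer, pH 7.4. AAPH was added after incubation. Read-out otherwise as H-ORAC; quadruplicate, mean ± SD.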

The nature of data set [2]: Antioxidant activity assessed as trolox equivalent of APPH radical scavenging activity preincubated for 30 mins followed by APPH addition measured after 90 mins by hydrophilic-ORAC fluorescence assay. The note with it: 1.5 h. The essentials: (§1)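 Hydrophilic TEAC (ABTS) or hydrophilic ORAC run by the previously reported method. Each sample was measured in quadruplicate; values are mean ± SD.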

Data set [3] in a line: Antioxidant activity assessed as H2O2 scavenging activity after 15 mins. The essentials: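 H2O2 scavenging run by the previously reported method. Each sample was measured in triplicate; values are mean ± SD.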
Data set [4] is described as follows: Antioxidant activity assessed as trolox equivalent of ABTS radical scavenging activity after 10 mins by lipophilic-TEAC […] assay. The essentials:
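Lipophilic ABTS TEAC, a modification of the H-TEAC method. Trolox standards (1000, 500, 250, 125, 62.5 μM) and sample dilutions were prepared in 50% DMSO/H2O. Pure DMSO was added to give 10% final DMSO. Processing and measurement followed H-TEAC; quadruplicate, mean ± SD.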

The nature of data set [5]: Antioxidant activity assessed as trolox equivalent of ABTS radical scavenging activity after 10 mins by hydrophilic-TEAC fluorescence assay. The essentials:
as §1

Data set [6] can be described thus: Antioxidant activity assessed as trolox equivalent of ABTS radical scavenging activity measured for 1 to 6 mins by lipophilic-TEAC […] assay. The essentials: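 Lipophilic TEAC adapted from the hydrophilic ABTS method: Trolox standards (1000, 500, 250, 125, 62.5 μM) and sample dilutions made in 50% DMSO. Pure DMSO added to wells, giving 10% DMSO final. Otherwise processed, measured and handled as in H-TEAC. Quadruplicate analyses, mean ± SD.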

Data set [7] is described as follows: Antioxidant activity assessed as trolox equivalent of […] radical scavenging activity preincubated for 30 mins followed by […] addition measured every 1.14 mins for 120 mins by lipophilic-ORAC fluorescence assay. The settings on record: 2 h. The essentials: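 Lipophilic ORAC (modified Madrona procedure): Trolox standards (200–12.5 μM) and samples diluted in 7% RMCD in acetone/water 1:1. Fluorescein and AAPH prepared in 10 mM phosphate buffer pH 7.4. Fluorescein mixed with standard, sample or RMCD blank, incubated as in H-ORAC, then AAPH added. Read-out and data handling as in H-ORAC. Quadruplicate, mean ± SD.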

For the compound `CC(C)=CCc1c(O)cc2oc3c(O)c(O)ccc3c(=O)c2c1O`, the Activity in data set [1] worked out at 3.81 mmolequiv/mmol; in data set [2] it was 1.06 mmolequiv/mmol; in data set [4] it was 2.96 mmolequiv/mmol; in data set [5] it was 0.89 mmolequiv/mmol. In data set [3], the pEC50 (in general, −log10 of the EC50, conventionally taken in molar units) was 4.71.

Turning to `O=C1O[C@H]([C@@H](O)CO)C(O)=C1O` [ASCORBIC ACID], the Activity is reported as 0.73 mmolequiv/mmol in data set [1]; 0.62 mmolequiv/mmol in data set [2]; 1.05 mMequiv in data set [6]; 1.09 mmolequiv/mmol in data set [4]; 1.16 mmolequiv/mmol in data set [5]. In addition, in data set [3], the pEC50 is 4.62.

For the compound `O=C1c2c(cc(O)c([C@@H]3C(=O)c4c(O)cc(O)cc4O[C@H]3c3ccc(O)c(O)c3)c2O)O[C@H](c2ccc(O)c(O)c2)[C@H]1O`, the Activity in data set [1] is 14.56 mmolequiv/mmol; in data set [2] it was 7.54 mmolequiv/mmol; in data set [4], 4.95 mmolequiv/mmol; in data set [5], 3.5 mmolequiv/mmol. In addition, the pEC50 in data set [3] is 5.07.

Consider `O=c1c(O)c(-c2ccc(O)c(O)c2)oc2cc(O)cc(O)c12` [QUERCETIN], for which the Activity in data set [1] is 11.94 mmolequiv/mmol; in data set [2], 9.36 mmolequiv/mmol; in data set [6], 3.1 mMequiv; in data set [7], 10.4 umolequiv/umol; in data set [4], 4.84 mmolequiv/mmol; in data set [5], 4.85 mmolequiv/mmol. The negative-log EC50 (pEC50) in data set [3] is 5.21.

As for `O=C1c2c(O)cc(O)cc2O[C@H](c2ccc(O)c(O)c2)C1O` (single isomer, unassigned) [(+)-TAXIFOLIN], the Activity in data set [1] amounted to 9.3 mmolequiv/mmol; in data set [2], 6.61 mmolequiv/mmol; in data set [4], 2.84 mmolequiv/mmol; in data set [5], 2.48 mmolequiv/mmol. For the same compound, the negative-log EC50 (pEC50) in data set [3] is 4.95.

For the compound `COc1c(O)ccc2c1Oc1cc(O)c(CC=C(C)C)c(O)c1C(=O)O2`, the Activity in data set [1] is recorded as 4.34 mmolequiv/mmol; in data set [2], 2.5 mmolequiv/mmol; in data set [4] it was 1.68 mmolequiv/mmol; in data set [5], 0.89 mmolequiv/mmol. The pEC50 in data set [3] is ≥ 4.34.

As for `O=C1c2c(O)cc(O)c(-c3coc4cc(O)cc(O)c4c3=O)c2O[C@H](c2ccc(O)c(O)c2)[C@H]1O`, the Activity in data set [1] turned out to be 6.96 mmolequiv/mmol; in data set [2], 4.38 mmolequiv/mmol; in data set [4], 2.92 mmolequiv/mmol; in data set [5], 1.48 mmolequiv/mmol. The negative-log EC50 (pEC50) in data set [3] was 4.76.

Turning to `O=c1c2cc(O)ccc2oc2cccc(O)c12`, the Activity amounted to 2.95 mmolequiv/mmol in data set [1], 2.43 mmolequiv/mmol in data set [2], 1.33 mmolequiv/mmol in data set [4] and 0.4 mmolequiv/mmol in data set [5]. In addition, the pEC50 in data set [3] is 4.10.

For the compound `CC1(C)C=Cc2c(cc3oc4c(O)c(O)ccc4c(=O)c3c2O)O1` [JACAREUBIN], the Activity in data set [1] is 2.74 mmolequiv/mmol; in data set [2], 1.16 mmolequiv/mmol; in data set [4], 2.06 mmolequiv/mmol; in data set [5] it was 0.84 mmolequiv/mmol. Also, in data set [3], the pEC50 is 4.58.

On to `COc1cc(C(=O)c2c(O)cc3c(c2OC)C=CC(C)(C)O3)ccc1O`, for which the Activity in data set [1] is 4.87 mmolequiv/mmol; in data set [2] it was 2.44 mmolequiv/mmol; in data set [4], 1.04 mmolequiv/mmol; in data set [5] it was 0.4 mmolequiv/mmol. Moreover, the pEC50 in data set [3] was ≥ 4.27.

For the compound `O=C1c2c(O)cc(O)c([C@@H]3C(=O)c4c(O)cc(O)cc4O[C@H]3c3ccc(O)c(O)c3)c2O[C@H](c2ccc(O)c(O)c2)[C@H]1O`, the Activity is recorded as 15 mmolequiv/mmol in data set [1], 13.73 mmolequiv/mmol in data set [2], 5.29 mmolequiv/mmol in data set [4] and 5.58 mmolequiv/mmol in data set [5]. Also, the pEC50 in data set [3] was 5.55.

Turning to `Oc1cc(O)c2c(c1)O[C@H](c1ccc(O)c(O)c1)[C@H](O)C2` [(-)-EPICATECHIN], the Activity in data set [1] amounted to 15.69 mmolequiv/mmol; in data set [2], 9.98 mmolequiv/mmol; in data set [4] it was 5.01 mmolequiv/mmol; in data set [5] it was 3.71 mmolequiv/mmol. Besides, in data set [3], the pEC50 is 5.39.

On to `O=C1CC(c2ccc(O)cc2)Oc2cc(O)cc(O)c21` (racemic), for which the Activity is recorded as 7.35 mmolequiv/mmol in data set [1]; 6.2 mmolequiv/mmol in data set [2]; 1.14 mMequiv in data set [6]; 2.94 mmolequiv/mmol in data set [4]; 1.98 mmolequiv/mmol in data set [5]. Besides, the pEC50 in data set [3] is 5.07.

Consider `C=C(C)[C@@H](CC=C(C)C)C[C@@]12C[C@@H](CC=C(C)C)C(C)(C)[C@@](CC=C(C)C)(C(=O)C(C(=O)c3ccc(O)c(O)c3)=C1O)C2=O` [GARCINOL], for which the Activity in data set [1] is recorded as 3.44 mmolequiv/mmol; in data set [2] it was 1.28 mmolequiv/mmol; in data set [4] it was 1.92 mmolequiv/mmol; in data set [5], 0.81 mmolequiv/mmol. In addition, in data set [3], the pEC50 is 4.80.

Consider `CC(C)=CC[C@H]1C[C@@]23C[C@@H](CC=C(C)C)C(C)(C)[C@@](CC=C(C)C)(C(=O)C(C(=O)c4ccc(O)c(O)c4)=C2OC1(C)C)C3=O` [CAMBOGIN], for which the Activity was found to be 3.68 mmolequiv/mmol in data set [1], 0.6 mmolequiv/mmol in data set [2], 1.67 mmolequiv/mmol in data set [4] and 0.48 mmolequiv/mmol in data set [5]. Further, in data set [3], the pEC50 was 4.08.

`Cc1cc(C(C)(C)C)c(O)c(C(C)(C)C)c1` [BUTYLATED HYDROXYTOLUENE]: the Activity is 0.2 mmolequiv/mmol and 0.12 umolequiv/umol in data set [1]; 0.27 mMequiv in data set [6]; 0.76 mmolequiv/mmol in data set [4].
